GSTO1 inh: GSTO1 inhibition, counter-screen for RBBP9 inhibitors | recombinant GSTO1, activity-based probe fluorescence polarization | inhibition, % at 5.96 µM | actives 1.1% (n = 300,000) | AID 1974;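 active = inhibition above the campaign mean inhibition plus 3 SD, cut at about 35% in these data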;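 note: 0% = GSTO1-1 with DMSO and 100% = wells lacking GSTO1-1 enzyme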
PAD4 inh: inhibitors of human PAD4; AID 485272; actives 0.41% (n = 330,000); recombinant PAD4, RCA probe fluorescence polarization; inhibition, % at 6.36 µM; Q9UM07;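 active = percent inhibition above a cutoff equal to the mean of all tested compounds plus 3 SD, cut at about 15% in these data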;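 note: 0% = PAD4 with RCA probe and DMSO and 100% = probe without PAD4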
PP5 inh: PP5 (human) phosphatase inhibition; P53041; purified PP5c, OMFP substrate fluorescence; inhibition, % at 6.7 µM; actives 0.18% (n = 320,000);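 active = inhibition above the campaign's mean inhibition across all tested compounds plus 3 SD, cut at about 9.5% in these data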;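 note: 0% = DMSO only and 100% = 100 µM cantharidin control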
CTSL1 counter: counter-screen for PFM18AAP inhibitors: inhibitors of F. hepatica cathepsin L1; recombinant F. hepatica cathepsin L1, Z-Leu-Arg-MCA fluorescence; inhibition, % at 5.96 µM; actives 0.49% (n = 300,000); AID 1906;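 active = inhibition above the mean of all tested compounds plus 3 SD, set per screening campaign, cut at about 17% in these data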;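 note: 0% = plate median of test compound wells and 100% = 1 µM Z-Phe-Ala-diazomethylketone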
UCH37 DUB inh: blocks the human deubiquitinase UCH37. purified proteasome/UCH37, Ub-AMC cleavage fluorescence. inhibition, % (test concentration not listed). actives 0.33% (n = 330,000). AID 588478;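 active = mean inhibition over replicate wells above about 20%, limit read from the data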;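 note: 0% = compound-free wells with enzyme and 100% = wells lacking proteasome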
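assay system = human UCH37 enzyme supplied as purified proteasome complex | amount = proteasome at 0.15 nM in the dispensed enzyme solution | schedule = 30 min compound-proteasome preincubation then 25 min substrate reaction, room temperature | measured by = fluorescence, ex 355 nm, em 460 nm | benchmarks = no-proteasome wells (full inhibition) and compound-free wells (no inhibition)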
Apaf-1 inh: inhibitors of human Apaf-1 apoptosome; O14727; reconstituted apoptosome caspase-3 activity, DEVD-Rh110 fluorescence; inhibition, % at 20 µM; actives 0.71% (n = 330,000); AID 489030; active = inhibition of at least 40% at 20 µM;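 note: plate controls were DMSO wells for no effect and DEVD-CHO caspase inhibitor wells for full effect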
Target sequence (O14727 whole entry, looked up): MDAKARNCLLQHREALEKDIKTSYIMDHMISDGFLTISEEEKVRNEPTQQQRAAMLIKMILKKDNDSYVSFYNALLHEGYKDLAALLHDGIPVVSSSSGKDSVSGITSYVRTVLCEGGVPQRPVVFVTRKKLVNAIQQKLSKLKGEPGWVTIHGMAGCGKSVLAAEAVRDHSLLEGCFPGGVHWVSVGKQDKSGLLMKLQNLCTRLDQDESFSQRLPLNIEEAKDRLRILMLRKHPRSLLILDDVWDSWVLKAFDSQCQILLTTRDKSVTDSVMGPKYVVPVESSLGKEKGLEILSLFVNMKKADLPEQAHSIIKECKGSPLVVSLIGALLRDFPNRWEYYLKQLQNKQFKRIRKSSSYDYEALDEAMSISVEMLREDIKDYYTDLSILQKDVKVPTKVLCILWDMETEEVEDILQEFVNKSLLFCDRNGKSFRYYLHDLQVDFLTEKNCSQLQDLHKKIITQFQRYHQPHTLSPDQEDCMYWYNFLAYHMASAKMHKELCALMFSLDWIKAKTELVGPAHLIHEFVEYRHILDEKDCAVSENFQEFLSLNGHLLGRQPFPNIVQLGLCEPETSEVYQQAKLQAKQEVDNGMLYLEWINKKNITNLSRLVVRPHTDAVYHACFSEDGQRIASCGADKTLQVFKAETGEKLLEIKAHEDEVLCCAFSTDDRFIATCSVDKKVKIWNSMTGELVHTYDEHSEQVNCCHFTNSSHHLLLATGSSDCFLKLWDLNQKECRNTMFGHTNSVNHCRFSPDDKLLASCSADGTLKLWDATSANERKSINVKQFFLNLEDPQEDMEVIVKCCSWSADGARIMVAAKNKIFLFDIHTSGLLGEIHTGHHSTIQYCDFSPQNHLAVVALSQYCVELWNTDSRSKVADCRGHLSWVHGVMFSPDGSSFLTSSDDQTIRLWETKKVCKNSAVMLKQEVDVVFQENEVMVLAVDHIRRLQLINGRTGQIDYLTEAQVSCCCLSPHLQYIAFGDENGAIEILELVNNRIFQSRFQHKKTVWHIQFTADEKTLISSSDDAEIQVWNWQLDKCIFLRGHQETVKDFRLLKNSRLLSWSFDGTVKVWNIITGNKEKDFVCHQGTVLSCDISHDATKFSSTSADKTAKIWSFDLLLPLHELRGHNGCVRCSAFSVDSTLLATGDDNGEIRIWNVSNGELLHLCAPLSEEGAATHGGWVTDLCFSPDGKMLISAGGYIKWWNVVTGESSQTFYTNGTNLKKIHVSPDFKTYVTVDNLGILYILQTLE
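Material: cell-free apoptosome with Apaf-1, procaspase-3 and caspase-9; Buffer or medium: Hepes pH 7.5 with detergent and BSA; Reagent: cytochrome c trigger plus (Z-DEVD)2-Rh110 caspase-3 substrate; Times: compound with Apaf-1, dATP, procaspase-3 30 min, then 50 min reaction, room temperature; Technique: Rh110 fluorescence intensity.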
Apaf-1 inh conf2: Apaf-1 inhibition, single-dose confirmed. inhibition, % at 20 µM. AID 504614. shares compounds with Apaf-1 inh. actives 25% (n = 1,800). reconstituted apoptosome, caspase-3 DEVD-Rh110 fluorescence;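 active = mean inhibition of at least 40% at 20 µM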;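 note: plate controls were DMSO wells for no effect and DEVD-CHO caspase inhibitor control wells for full effect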
Rh110 interf inh: counter-screen for Apaf-1 inhibitors: fluorescence interference. Rh110 fluorescence interference, quenched caspase reaction. 1,800 tested, under 10 active. AID 504615. shares compounds with Apaf-1 inh. activation (fluorescence interference), % at 20 µM;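 active = signal rise of 40% or more at 20 µM, treated as a fluorescence artifact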
Apaf1 inh interf: Apaf-1 inhibitor counter-screen fluorescence artifact. shares compounds with Apaf-1 inh. fluorescence interference counterscreen, Apaf-1 assay format. IC50, µM. 460 tested, under 10 active. AID 588538; call rule not given here
An asterisk follows results filed as active; i = inactive; nt = no result given. A selection: hits, their analogues and other compounds. The true share with any hit is near 2%.

SMILES	GSTO1 inh	PAD4 inh	PP5 inh	CTSL1 counter	UCH37 DUB inh	Apaf-1 inh	Apaf-1 inh conf2	Rh110 interf inh	others
Cc1ccc(-c2nnc(-c3cccc4ccccc34)o2)cc1	nt	nt	nt	nt	-43.1	nt	nt	nt
CCOc1ccc(CN(C)C(=O)CCNC(=O)c2ccco2)cc1	nt	0.8	2.5	nt	3.4	0.3	nt	nt
COc1ccc(OC)c(C(C)=NNC(=O)c2cc3cc(Cl)ccc3n2C)c1	nt	nt	nt	nt	3.9	nt	nt	nt
O=C(Nc1ccccc1N1CCCC1)C1CCN(S(=O)(=O)c2cccc(C(F)(F)F)c2)CC1	0.0	-0.2	0.8	3.3	-0.5	41.8*	7.1	14.7
Cc1nn(-c2ccccc2)c(N2CCCC2)c1/C=N/O	4.7	1.8	3.5	1.0	nt	2.6	nt	nt
CCN1CCN(CCNC(=O)c2ccc(/C=C3\Sc4ccccc4N(Cc4ccccc4F)C3=O)cc2)CC1	-42.7	-3.5	2.2	3.7	-12.5	41.3*	27.1	6.2
O=C(O)Cc1ccc(O)c(O)c1	7.1	-4.4	0.3	-2.2	-0.4	1.3	nt	nt
CCC(=O)Nc1cccc(-c2cnc3ccccc3n2)c1	-1.1	2.6	1.9	-0.8	8.0	-1.7	nt	nt
CCN(CC)c1nc(N)c2c(N)nc(OC)cc2c1C#N	32.5	-9.7	8.4	-1.9	-23.0	46.4*	3.9	0.6
Cc1nc2ccccn2c(=O)c1CCN1CCC(C(=O)c2ccc(F)cc2)CC1	7.3	-2.0	-0.4	6.7	-2.6	1.2	nt	nt
CC(C)(C)NC(=O)C[C@H]1C[C@H](C(=O)N2CCCCC2)[C@@]2(CCc3ccccc3)c3[nH]c4cc(-c5ccco5)ccc4c3CCN2C1=O	nt	1.9	nt	nt	-15.1	14.8	nt	nt
O=C(NN=Cc1cccnc1)c1ccc([N+](=O)[O-])cc1Cl	nt	nt	nt	nt	2.7	nt	nt	nt
CC(/C=C\C=C\c1ccccc1)=N\NC(=O)c1cncc(Br)c1	-3.7	0.9	1.0	6.9	nt	-2.7	nt	nt
COc1ccc(-n2c(N)c(C(=O)Nc3c(C)n(C)n(-c4ccccc4)c3=O)c3nc4ccccc4nc32)cc1	8.8	0.5	1.7	1.0	nt	27.8	nt	nt
O=C(NN=Cc1ccc[nH]1)C1COc2ccccc2O1 (configuration not stated)	nt	nt	nt	nt	7.0	nt	nt	nt
CCOC(=O)CC(C)=NNc1ccc([N+](=O)[O-])cc1[N+](=O)[O-]	nt	nt	nt	nt	8.4	nt	nt	nt
CCc1nnc(NS(=O)(=O)c2ccc(NS(=O)(=O)c3ccccc3[N+](=O)[O-])cc2)s1	-6.3	-1.2	-6.1	-1.1	-0.2	25.6	nt	nt
CCOC(=O)c1c(C)[nH]c(C)c1C(=O)COC(=O)c1ccc([N+](=O)[O-])s1	nt	-5.1	4.6	nt	8.8	25.3	nt	nt
Cc1[nH]n(-c2ccccc2)c(=O)c1C(=O)c1ccccc1	-5.6	-4.9	-1.5	-3.9	8.2	61.0*	18.2	9.5
O=C(Nc1ccc(Nc2ccccc2)cc1)c1ccc(Cl)cc1	1.9	0.8	2.6	1.0	7.0	4.7	nt	nt
O=[N+]([O-])c1cc(S(=O)(=O)N2CCCC2)ccc1NN=Cc1cccs1	nt	nt	nt	nt	5.5	nt	nt	nt
COC(=O)c1ccc(-c2ncc(-c3cccc4ccccc34)o2)cc1	6.8	-12.6	-4.3	0.7	i	41.8*	9.3	7.5
COc1cc(OC)cc(-c2sc3ccc(OC)cc3c2-c2ccc(OCCN3CCCCC3)cc2)c1	nt	-2.7	nt	nt	-8.5	59.7*	-3.3	9.2
CCC(C)Sc1ccc(-c2nc3cnccn3c2NC2CCCCC2)cc1 (configuration not stated)	-2.9	-4.4	6.7	0.4	nt	45.2*	31.6	19.4
O=C1C=C(c2ccc(OC(F)(F)F)cc2)C[C@@H](c2ccc(F)cc2)C1	nt	-2.2	4.5	nt	1.3	54.1*	18.1	0.9
SMILES	GSTO1 inh	PAD4 inh	PP5 inh	CTSL1 counter	UCH37 DUB inh	Apaf-1 inh	Apaf-1 inh conf2	Rh110 interf inh	others
CCN(CC)c1nc(N)c(C#N)c(CC#N)c1C#N	-8.9	-8.0	-6.9	-10.0	-0.2	7.6	nt	nt
CN(C)CCCNC(=O)C[C@H]1C[C@H](C(=O)N2CCCCC2)[C@@]2(C)c3[nH]c4cc(-c5ccco5)ccc4c3CCN2C1=O	nt	4.4	nt	nt	-13.0	41.9*	5.2	0.9
COc1ccccc1/C=C/C=NN1CCN(Cc2ccccc2Cl)CC1	nt	nt	nt	nt	2.3	nt	nt	nt
CC(C)(C)c1ccc(C=NN2C(=O)CSC2=S)cc1	nt	nt	nt	nt	1.8	nt	nt	nt
COc1ccc(C=NNC(=O)C(=O)/C=C2\NC3(CCCC3)Cc3ccccc32)cc1	nt	nt	nt	nt	7.8	nt	nt	nt
Cc1ccc(C(=O)C2=C(O)C(=O)N(CCCN3CCOCC3)C23C(=O)N(C)c2ccccc23)o1 (configuration not stated)	-0.2	-5.7	1.6	7.8	5.9	2.9	nt	nt
O=C(C1CCCN(S(=O)(=O)c2cnc[nH]2)C1)N1CCN(Cc2ccccc2)CC1 (configuration not stated)	5.0	-1.6	1.8	1.1	8.4	40.5*	3.2	42.8*
CCOc1ccc(C(CCC(=O)O)=NNC(=S)NCCc2ccccc2)cc1	nt	nt	nt	nt	4.2	nt	nt	nt
CCNC(=S)NS(=O)(=O)c1ccc(C)cc1	2.1	-1.7	0.6	-5.4	-1.9	-13.5	nt	nt
CN1CCN(c2ccc(NC(=O)COc3ccccc3)cc2Cl)CC1	nt	nt	nt	nt	4.0	49.5*	15.1	6.3
COc1ccc(-c2sc3cc4c(cc3c2-c2ccc(OCCN3CCCCC3)cc2)OCO4)cc1	nt	-3.7	nt	nt	-12.5	59.4*	6.4	8.7
CN(C)c1nc(N(C)C)nc(N(C)C)n1	5.6	-0.7	2.0	3.4	0.1	-15.1	nt	nt
COCCN(Cc1ccccc1)C(=O)c1cccc(S(=O)(=O)N2CCN(c3ccccc3)CC2)c1	-7.9	3.3	0.9	2.1	3.7	42.6*	42.0*	5.8	Apaf1 inh interf=>100
CC(=O)c1ccc(N2CCN(S(=O)(=O)c3ccc4c5c3CC(=O)N5CC(C)S4)CC2)cc1 (configuration not stated)	14.2	-0.6	-0.6	-4.6	4.1	55.7*	42.0*	5.9	Apaf1 inh interf=>100
O=C(NCC(c1ccco1)N1CCCC1)c1cccc(S(=O)(=O)Nc2ccc(Br)cc2)c1 (configuration not stated)	5.0	-3.4	1.7	-2.6	-5.1	59.4*	41.5*	9.8	Apaf1 inh interf=>100
COc1ccc(C2C(C(=O)c3ccco3)=C(O)C(=O)N2CCCn2ccnc2)c(OC)c1 (configuration not stated)	23.8	-3.6	2.2	3.4	9.6	57.2*	3.8	-16.2
CCOC(=O)CNc1ccc2c(c1)OCO2	25.6	-3.4	2.2	-2.8	2.6	40.0*	18.9	17.6
CN(CC(=O)Nc1cccc(F)c1)C(=O)c1sc2ccccc2c1Cl	nt	-3.3	2.6	nt	-2.0	57.1*	36.0	3.5
CCCCCCCCCn1c2c(c(=N)c3c1CCC3)CCC2	9.4	0.0	0.0	6.0	6.3	49.7*	17.5	9.5
O=C(Nc1ccc(-c2nc3ccc(NC(=O)c4cccs4)cc3[nH]2)cc1)c1cccs1	3.5	-5.7	-0.5	6.5	-62.3	68.9*	90.0*	6.7	Apaf1 inh interf=>100
CN[C@H]1CC[C@@H](c2ccc(Cl)c(Cl)c2)c2ccccc21	2.1	-0.1	2.5	-1.8	-0.3	54.0*	5.1	-3.2
O=C(NN=Cc1cccc(F)c1)c1csc2c1CCCC2	nt	nt	nt	nt	0.0	nt	nt	nt
Cc1ccc(C(=O)N/C(=C\c2ccc(-c3ccccc3[N+](=O)[O-])o2)C(=O)NCCN(C)C)cc1	25.4	-12.7	6.3	3.9	12.3	52.8*	33.5	2.2

Screening results as filed in PubChem BioAssay.
